Screens deposited in PubChem BioAssay by several laboratories.
MPTP inh: blocks calcium-induced mitochondrial swelling; 1.4% of 360,000 active; isolated mouse mitochondria, Ca2+ swelling absorbance, 30 min; inhibition, % at 10 µM;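 active means inhibition of 50% or more, scaled per plate between neutral and stimulator controls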
NR2E3 ag-1: activates human photoreceptor nuclear receptor NR2E3 | GST-NR2E3/biotin-RetCOR TR-FRET, 1536-well | inhibition of corepressor binding, % at 4.78 µM | 0.12% of 320,000 active | AID 2300;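 active means percent inhibition above the cutoff of mean plus 3 SD of all tested compounds, set per screening campaign, cut at about 20% in these data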
Target sequence (Q9Y5X4 whole entry, looked up): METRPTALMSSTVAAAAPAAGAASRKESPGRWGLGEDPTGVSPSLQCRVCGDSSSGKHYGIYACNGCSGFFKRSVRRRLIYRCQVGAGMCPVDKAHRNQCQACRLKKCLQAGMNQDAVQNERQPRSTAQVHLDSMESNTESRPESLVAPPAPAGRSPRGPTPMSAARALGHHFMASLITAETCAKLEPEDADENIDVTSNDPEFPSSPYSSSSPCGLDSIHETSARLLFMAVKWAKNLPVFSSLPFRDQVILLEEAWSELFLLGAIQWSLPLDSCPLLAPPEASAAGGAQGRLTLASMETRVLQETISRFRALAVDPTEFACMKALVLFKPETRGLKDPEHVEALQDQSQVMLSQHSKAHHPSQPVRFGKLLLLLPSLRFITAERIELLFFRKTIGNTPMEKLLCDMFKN
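System: GST-tagged NR2E3 plus biotinylated RetCOR corepressor; Amount: 1.35 nM GST-tagged NR2E3 final; Dosing: single nominal compound dose of 4.8 µM; Schedule: 5 h incubation at 4 °C; Technique: TR-FRET with europium anti-GST and streptavidin-D2, 340 nm excitation; Controls: biotin wells as high control, 0.6% DMSO wells as low control.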
Jurkat NFkB inh: inhibitors of the PMA/ionomycin-induced NF-kB reporter in Jurkat cells; inhibition, % at 4 µM; 0.53% of 330,000 active; PMA/ionomycin-induced NF-kB luciferase reporter, luminescence; AID 435003; in the data active means inhibition above about 50%
NR2E3 ag-2: human photoreceptor-specific nuclear receptor agonism; Q9Y5X4; AID 602229; CHO-S Gal4-NCOR/VP16-NR2E3 two-hybrid, luciferase; inhibition of corepressor binding, % at 3.98 µM; 0.35% of 360,000 active;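 active means inhibition above the mean of all tested compounds plus 3 SD, cut at about 70% in these data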;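 further: higher means lower luciferase signal from less NR2E3 corepressor binding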
aDG glyco act: alpha-DG glycosylation activation; 0.22% of 360,000 active; Pro5-aDG cells, alpha-DG glycosylation AlphaScreen (IIH6); 0% Pro5, 100% B10-LARGE cell signal; activation, % at 10 µM;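 active means activation of at least 8% versus controls, or a plate z-score of at least 8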;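 further: Pro5 are CHO cells carrying HIG-tagged alpha-DG that lacks glycosylation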
697 NFkB inh: inhibitors of the PMA/ionomycin-induced NF-kB reporter in 697 B cells. 697 B-cell NF-kB luciferase reporter, 16 h. inhibition, % at 4 µM. 0.33% of 330,000 active; in the data active means inhibition above about 35%
NR2E3 ag confirm: NR2E3 agonism confirmed in two-hybrid assay; 51% of 2,300 active; shares compounds with NR2E3 ag-2; AID 624378; inhibition, % at 3.98 µM; CHO-S mammalian two-hybrid NR2E3-NCOR, luciferase luminescence;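 active means average inhibition above a cutoff equal to the mean inhibition of all tested compounds plus one SD, cut at about 70% in these data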
VP16 counter: GAL4-VP16 reporter inhibition in NR2E3 agonist counterscreen; 29% of 2,300 active; shares compounds with NR2E3 ag-2; CHO-S GAL4-VP16 luciferase reporter, luminescence; inhibition, % at 3.98 µM;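 active means mean inhibition above a cutoff equal to the average over all tested compounds plus one standard deviation, cut at about 70% in these data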;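 further: luciferase from a UAS reporter driven by GAL4-VP16 transactivation; higher means less reporter light so more repression of VP16 activity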
Each line names hits and unclear results; the compound was inactive in the other large screens (follow-up assays come after a bar, where shown). This is a sample that favours compounds with a hit; in the whole collection about 2.4% have one here.

O=C(NNC(=S)Nc1ccc(Br)cc1)c1ccc(N2CCOCC2)c([N+](=O)[O-])c1	none
O=C(O)c1ccc(Nc2cnc3ccccc3n2)cc1	none
COc1cc2sc(NC(=O)c3ccco3)nc2cc1Cl	none
Cc1nnsc1C(=O)N1CCCC1(C)C(=O)O (stereo not given)	none (no result: NR2E3 ag-1, Jurkat NFkB inh, 697 NFkB inh)
C=CCOc1c(Cl)cc(CNc2ccc(N(C)C)cc2)cc1OC	none
Cc1ccc(NC(=S)N=Nc2c(O)[nH]c3ccccc23)cc1	none | NR2E3 ag confirm inactive | VP16 counter inactive
O=C(OCCOc1ccc(Cl)cc1)c1cc(S(=O)(=O)N2CCCCC2)ccc1N1CCOCC1	none (no result: NR2E3 ag-1, Jurkat NFkB inh, 697 NFkB inh) | NR2E3 ag confirm 72.5 | VP16 counter inactive
NC(=S)NN=Cc1nccc2c(C(F)(F)C(F)(F)C(F)(F)F)cccc12	NR2E3 ag-2 87 (no result: NR2E3 ag-1, Jurkat NFkB inh, 697 NFkB inh) | NR2E3 ag confirm inactive | VP16 counter inactive
CCOc1cccc(C(=O)NC(=S)Nc2ccc(N3CCN(CC)CC3)cc2)c1	none
COc1ccc(-c2coc3c(C(=O)NCC4CCOCC4)cccc23)c(C)c1	NR2E3 ag-2 71 (no result: NR2E3 ag-1, Jurkat NFkB inh, 697 NFkB inh) | NR2E3 ag confirm inactive | VP16 counter inactive
COC(=O)c1cn(CC(C)n2c(=O)c3ccccc3n2Cc2cc(C(C)C)no2)nn1 (stereo not given)	none (no result: NR2E3 ag-1, Jurkat NFkB inh, NR2E3 ag-2, 697 NFkB inh)
CC(C)(C)OCC1CO1 (stereo not given)	none
Cc1ccc(C23CC4CC(CC(C(=O)N5CCN(C)CC5)(C4)C2)C3)cc1	none
O=C(Nc1ccccc1Cl)c1cccc(NC(=O)c2cccs2)c1	none (no result: NR2E3 ag-1)
COc1ccc(CC(=O)Nc2ccncc2Cl)cc1	NR2E3 ag-2 92 | NR2E3 ag confirm 87 | VP16 counter 71
O=C1Nc2ccc(C(=O)O)c(O)c2C1=O	none (no result: NR2E3 ag-1, Jurkat NFkB inh, 697 NFkB inh)
COCCCn1c(C)nc2c(c1=O)c1nc3ccccc3nc1n2CCc1ccccc1	none
NC(=S)NN=Cc1nccc2ccccc12	NR2E3 ag-2 75 (no result: NR2E3 ag-1, Jurkat NFkB inh, 697 NFkB inh) | NR2E3 ag confirm inactive | VP16 counter inactive
O=C(C(=O)N1CCN(c2ccccc2F)CC1)c1c[nH]c2ccccc12	none
O=C(Cn1cnc2ccccc21)Nc1ccc2c(c1)OCCCO2	none | NR2E3 ag confirm inactive | VP16 counter inactive
CCC(C)(C)C1CCC(NC(=O)N2CCN(c3ccccc3O)CC2)CC1 (stereo not given)	none
CC1=CC(C)(C)N=C(Nc2ccc(C)cc2)S1	none
COc1ccc(S(=O)(=O)N2CCOC2CNC(=O)C(=O)NCc2ccc(F)cc2)cc1OC (stereo not given)	none | NR2E3 ag confirm inactive | VP16 counter inactive
O=C(C1CCC1)N1CCc2cc(S(=O)(=O)NCC3COc4ccccc4O3)ccc21 (stereo not given)	none | NR2E3 ag confirm inactive | VP16 counter inactive
CCOC(=O)C(=O)NNc1ccc(Cl)cc1	none | NR2E3 ag confirm inactive | VP16 counter inactive
O=C(Cc1ccc(-c2ccccc2)cc1)NNC(=S)NCc1ccco1	none | NR2E3 ag confirm 88.6 | VP16 counter inactive
O=c1cc(N2CCN(c3ccccc3)CC2)[nH]c(=O)n1C1CCCCC1	none | NR2E3 ag confirm 92.1 | VP16 counter inactive
C#CCNC(=O)c1cc2c(Br)ccc(Br)c2nc1N	none (no result: NR2E3 ag-1, Jurkat NFkB inh, 697 NFkB inh)
CCCC(=O)Nc1c2c(nn1-c1ccc(C)cc1)CS(=O)(=O)C2	none
Cc1ccc(S(=O)(=O)Nc2ccccc2NS(=O)(=O)c2ccc(C)cc2)cc1	none (no result: NR2E3 ag-1, Jurkat NFkB inh, 697 NFkB inh) | NR2E3 ag confirm inactive | VP16 counter inactive
Cc1cc(C)c(S(=O)(=O)/N=C2\C=C(Nc3ccc(C(=O)O)cc3)C(=O)c3ccccc32)c(C)c1	NR2E3 ag-2 112 | NR2E3 ag confirm 100 | VP16 counter 98
Cc1cccc(Nc2ncnc3onc(-c4cccc(Cl)c4)c23)c1C	none
CN(C)CCCOc1ccc2c(c1)Sc1ccccc1CC2=O	none
O=[N+]([O-])c1cccnc1N1CCC(c2cc(-c3ccc(Cl)cc3Cl)n[nH]2)CC1	none
CCOc1cccc(C2C(C(=O)c3ccc(C)o3)=C(O)C(=O)N2c2nccs2)c1 (stereo not given)	none
CCc1cccc(CC)c1NC(=O)/C(C#N)=C/c1ccccc1C(F)(F)F	NR2E3 ag-2 75.2 | NR2E3 ag confirm inactive | VP16 counter inactive
O=C(COc1ccc([N+](=O)[O-])cc1)NC(C(=O)O)C(O)c1cccc([N+](=O)[O-])c1 (stereo not given)	none
Cc1nn(Cc2ccc(C(=O)Nc3nccs3)cc2)c(C)c1Cl	none | NR2E3 ag confirm inactive | VP16 counter inactive
COc1cccc(NC(=O)CN(C)C(=O)CSCC(=O)Nc2ccc(C)cc2)c1	none
COC1=C(OC)C(=O)C(Sc2ccc3ccccc3c2)=CC1=O	NR2E3 ag-2 84 (no result: NR2E3 ag-1, Jurkat NFkB inh, 697 NFkB inh) | NR2E3 ag confirm 94 | VP16 counter inactive
Cc1csc(=O)n1CC(=O)OCC(=O)Nc1ccccc1C(C)C	none
Clc1ccccc1-c1cnc2sc(NCc3ccc4c(c3)OCO4)nn12	none (no result: NR2E3 ag-1, Jurkat NFkB inh, 697 NFkB inh) | NR2E3 ag confirm inactive | VP16 counter inactive
NC(=O)NC(Cc1ccccc1)C(=O)NCCCSc1ccccc1 (stereo not given)	none
COc1cccc(-n2nnc3c(=O)n(CC(=O)N4CCC(Cc5ccccc5)CC4)cnc32)c1	none
Cc1ccc(S(=O)(=O)Nc2cnc3ccccc3c2)cc1	none | NR2E3 ag confirm inactive | VP16 counter inactive
COc1ccc(S(=O)(=O)N(C)C[C@H]2Oc3c(NS(=O)(=O)c4ccc(F)cc4)cccc3C(=O)N([C@H](C)CO)C[C@@H]2C)cc1	none (no result: NR2E3 ag-1)
CCCC[C@@H]1C=C(C(=O)O)[C@H](c2ccc(Cl)c(Cl)c2)N1S(=O)(=O)c1ccc(C)cc1	NR2E3 ag-2 85 (no result: NR2E3 ag-1) | NR2E3 ag confirm inactive | VP16 counter inactive
Cc1cnc(C(=O)Nc2cccc3cccnc23)cn1	NR2E3 ag-2 77 (no result: NR2E3 ag-1, Jurkat NFkB inh, 697 NFkB inh) | NR2E3 ag confirm inactive | VP16 counter inactive
Cc1ccc(NC(=S)NC2CCSc3ccccc32)cc1C (stereo not given)	none | NR2E3 ag confirm inactive | VP16 counter inactive
O=c1cc(CSc2ccc(Cl)cc2)nc(-c2ccccn2)[nH]1	NR2E3 ag-2 101.3 | NR2E3 ag confirm 97.8 | VP16 counter inactive
Cc1cccc(-c2noc(CCC(=O)Nc3ccccc3)n2)c1	none
